Data published in ChEMBL document CHEMBL1142995, “Probing the pharmacophore of ginkgolides as glycine receptor antagonists” (J Med Chem, 2007).

Tests used:
Type in all cases: cell-based
[1] = target: T1, Glycine receptor subunit alpha-2 (Homo sapiens, UniProt P23416); assay: Activity at human alpha-2GlyR expressed in HEK293 cells by FMP assay
T1 sequence (P23416 whole entry): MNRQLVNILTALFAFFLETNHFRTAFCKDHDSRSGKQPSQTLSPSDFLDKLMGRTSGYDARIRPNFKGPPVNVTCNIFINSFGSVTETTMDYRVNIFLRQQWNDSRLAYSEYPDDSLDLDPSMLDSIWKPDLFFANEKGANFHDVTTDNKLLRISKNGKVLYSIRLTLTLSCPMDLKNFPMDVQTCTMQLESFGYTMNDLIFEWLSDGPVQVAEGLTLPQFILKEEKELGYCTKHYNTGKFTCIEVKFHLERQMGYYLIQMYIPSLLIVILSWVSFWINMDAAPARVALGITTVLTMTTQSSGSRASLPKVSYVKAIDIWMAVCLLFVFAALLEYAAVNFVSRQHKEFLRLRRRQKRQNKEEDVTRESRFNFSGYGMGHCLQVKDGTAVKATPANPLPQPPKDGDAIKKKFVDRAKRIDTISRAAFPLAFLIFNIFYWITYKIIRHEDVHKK
Outline: (§1)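 Stable HEK293 lines (α1: G418; α1β: G418 + hygromycin B; α2: hygromycin B) plated on poly-D-lysine 16-24 h. Loaded with FMP dye in HBSS/20 mM HEPES pH 7.4, antagonist present, 30 min at 37 °C. Fluorescence ex 530/em 560 nm read up to 1 min after glycine: 200 µM (α1, α1β) or 500 µM (α2). Duplicates, ≥3 experiments; IC50 from maximal responses.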

[2] = target: T2, Glycine receptor subunit alpha-1 (Homo sapiens, UniProt P23415); assay: Activity at human alpha-1GlyR expressed in HEK293 cells by FMP assay; outline: as §1
T2 sequence (P23415 whole entry): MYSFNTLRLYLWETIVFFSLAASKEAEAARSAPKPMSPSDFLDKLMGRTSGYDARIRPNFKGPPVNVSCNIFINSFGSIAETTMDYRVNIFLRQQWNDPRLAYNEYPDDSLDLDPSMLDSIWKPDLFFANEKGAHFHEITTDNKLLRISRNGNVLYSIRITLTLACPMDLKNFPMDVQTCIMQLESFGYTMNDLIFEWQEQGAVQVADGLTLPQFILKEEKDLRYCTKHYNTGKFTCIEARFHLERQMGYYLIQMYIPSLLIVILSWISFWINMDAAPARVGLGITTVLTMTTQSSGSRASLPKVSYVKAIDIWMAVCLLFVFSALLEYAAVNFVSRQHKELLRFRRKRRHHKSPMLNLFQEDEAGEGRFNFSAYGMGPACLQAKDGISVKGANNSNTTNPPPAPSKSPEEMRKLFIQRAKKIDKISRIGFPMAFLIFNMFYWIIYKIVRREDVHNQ

[3] = target: T2, Glycine receptor subunit alpha-1; assay: Activity at human alpha-1-beta-GlyR expressed in HEK293 cells by FMP assay; outline: as §1

COC(=O)/C(C)=C1\CC[C@@]23C4C[C@@H](C(C)(C)C)C25C(OC(=O)[C@@H]5O)O[C@]13C(=O)O4 (stereo partly drawn)
IC50 [1]: > 100 µM
IC50 [2]: > 100 µM
IC50 [3]: > 100 µM

C[C@@H]1C(=O)O[C@H]2[C@H](O)[C@]34[C@@H]5C(=O)O[C@@]3(O[C@@H]3OC(=O)[C@H](O)[C@@]34[C@H](C(C)(C)C)[C@@H]5Cl)[C@@]12O
IC50 [1]: 13 µM
IC50 [2]: 7.6 µM
IC50 [3]: 3.2 µM

C[C@@H]1C(=O)O[C@H]2C[C@@]34C5C[C@@H](C(C)(C)C)C3C(=O)O[C@]4(C(=O)O5)[C@]21O (stereo partly drawn)
IC50 [1]: > 100 µM
IC50 [2]: > 100 µM
IC50 [3]: > 100 µM

CO[C@H]1C(=O)O[C@H]2O[C@@]34OC(=O)[C@@H]5[C@H](O)[C@@H](C(C)(C)C)[C@@]21[C@@]53[C@@H](O)[C@@H]1OC(=O)[C@@H](C)[C@@]14O
IC50 [1]: 7.8 µM
IC50 [2]: 9.8 µM
IC50 [3]: 5.2 µM

COC1C[C@]23C4C[C@@H](C(C)(C)C)C25C(OC(=O)[C@@H]5OC(C)=O)O[C@@]3(C(=O)O1)C(=O)O4 (stereo partly drawn)
IC50 [1]: > 100 µM
IC50 [2]: > 100 µM
IC50 [3]: > 100 µM

CN[C@@H]1C2OC(=O)[C@]34OC5OC(=O)[C@H](O)C5([C@@H]1C(C)(C)C)[C@@]23[C@@H](O)[C@@H]1OC(=O)[C@@H](C)[C@@]14O (stereo partly drawn)
IC50 [1]: > 100 µM
IC50 [2]: > 100 µM
IC50 [3]: > 100 µM

COC1C[C@@]23C4C[C@@H](C(C)(C)C)C25C(OC(=O)[C@@H]5OC)O[C@@]3(C(=O)O1)C(=O)O4 (stereo partly drawn)
IC50 [1]: > 100 µM
IC50 [2]: > 100 µM
IC50 [3]: > 100 µM

C[C@@H]1C(=O)O[C@H]2[C@H](O)[C@]34C5OC(=O)[C@@]3(OC3OC(=O)[C@H](O)C34[C@H](C(C)(C)C)C5=O)[C@@]12O (stereo partly drawn)
IC50 [1]: > 100 µM
IC50 [2]: > 100 µM
IC50 [3]: > 100 µM

COC(=O)[C@H](OC)C12C(OC)O[C@@]34C(=O)OC(C[C@H]1C(C)(C)C)[C@]23C[C@@H]1OC(=O)[C@@H](C)[C@@]14O (stereo partly drawn)
IC50 [1]: > 100 µM
IC50 [2]: > 100 µM
IC50 [3]: > 100 µM

C[C@@H]1CO[C@H]2C[C@@]34C5C[C@@H](C(C)(C)C)C36C(OC[C@@H]6O)O[C@]4(CO5)[C@@]12O (stereo partly drawn)
IC50 [1]: > 100 µM
IC50 [2]: > 100 µM
IC50 [3]: > 100 µM

C[C@@H]1CO[C@H]2C[C@@]34C5C[C@@H](C(C)(C)C)C36C(OC[C@@H]6O)O[C@]4(C(=O)O5)[C@@]12O (stereo partly drawn)
IC50 [1]: > 100 µM
IC50 [2]: > 100 µM
IC50 [3]: > 100 µM

COC(=O)C(C)[C@H]1CC[C@@]23C4C[C@@H](C(C)(C)C)C25C(OC(=O)[C@@H]5O)O[C@]13C(=O)O4 (stereo partly drawn)
IC50 [1]: > 100 µM
IC50 [2]: > 100 µM
IC50 [3]: > 100 µM

CC(C)(C)[C@@H]1CC2OC(=O)C34OC5OC(=O)[C@H](O)C51[C@@]23CC1OC(=O)[C@](C)(O)[C@@]14O (stereo partly drawn)
IC50 [1]: > 100 µM
IC50 [2]: > 100 µM
IC50 [3]: > 100 µM

CC(=O)O[C@@H]1C2OC(=O)[C@]34OC5OC(=O)[C@H](O)C5([C@@H]1C(C)(C)C)[C@@]23[C@@H](O)[C@@H]1OC(=O)[C@@H](C)[C@@]14O (stereo partly drawn)
IC50 [1]: > 100 µM
IC50 [2]: > 100 µM
IC50 [3]: > 100 µM

CCN[C@@H]1C2OC(=O)[C@]34OC5OC(=O)[C@H](O)C5([C@@H]1C(C)(C)C)[C@@]23[C@@H](O)[C@@H]1OC(=O)[C@@H](C)[C@@]14O (stereo partly drawn)
IC50 [1]: > 100 µM
IC50 [2]: > 100 µM
IC50 [3]: > 100 µM

C[C@@H]1C(=O)O[C@H]2C[C@]34C5OC(=O)[C@]3(OC(O)C4[C@H](C(C)(C)C)[C@H]5O)[C@]21O (stereo partly drawn)
IC50 [1]: > 100 µM
IC50 [2]: > 100 µM
IC50 [3]: > 100 µM
